Assay results taken from ChEMBL document CHEMBL3244187, “Structure--activity relationships in cephalosporins prepared from penicillins. 2. Analogues of cephalexin substituted in the 3-methyl group” (J Med Chem, 1977).
Values after ≈ are worked out from the molar mass of the structure shown. Active and inactive are the calls of the source. The rule behind the calls is not given here.

Legend:
[1] = Drug level in mouse blood at 50 mg/kg, po after 2 hrs by microbiological assay; format: ADME, organism-based; parameters: dose 50 mg/kg, route oral; details: read-out: Drug uptake
Summary of the method: (§1)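 Mice given a single 50 mg/kg dose by the route in the line. Groups of five killed at each time point and blood taken from the cut axilla, heparinized and stored at 4 °C. Blood assayed the same day by large-plate microbiological assay with Sarcina lutea NCTC 8340, overnight at 30 °C. Standards made in mouse blood, with pH 7.2 phosphate-buffered saline as diluent.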

[2] = Drug level in mouse blood at 50 mg/kg, po after 4 hrs by microbiological assay; format: ADME, organism-based; parameters: dose 50 mg/kg, route oral; details: read-out: Drug uptake; summary of the method: as §1
Salmonella typhi = assay: Antibacterial activity against Salmonella typhi after 18 hrs by serial dilution method; format: functional, Salmonella enterica subsp. enterica serovar Typhi; details: Salmonella enterica
Summary of the method: (§2)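 MICs by serial dilution on nutrient agar. Inoculum 0.001 mL of undiluted overnight broth culture. Plates incubated 18 h at 37 °C before reading. The S. aureus Russell strain produces β-lactamase and resists benzylpenicillin.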

[3] = Drug level in mouse blood at 50 mg/kg, iv after 30 mins by microbiological assay; format: ADME, organism-based; parameters: dose 50 mg/kg, route intravenous; details: read-out: Drug uptake; summary of the method: as §1
[4] = Drug level in mouse blood at 50 mg/kg, po after 20 mins by microbiological assay; format: ADME, organism-based; parameters: dose 50 mg/kg, route oral; details: read-out: Drug uptake; summary of the method: as §1
[5] = Drug level in mouse blood at 50 mg/kg, sc after 30 mins by microbiological assay; format: ADME, organism-based; parameters: dose 50 mg/kg, route subcutaneous; details: read-out: Drug uptake; summary of the method: as §1
[6] = Drug level in mouse blood at 50 mg/kg, po after 30 mins by microbiological assay; format: ADME, organism-based; parameters: dose 50 mg/kg, route oral; details: read-out: Drug uptake; summary of the method: as §1
[7] = Drug level in mouse blood at 50 mg/kg, po after 10 mins by microbiological assay; format: ADME, organism-based; parameters: dose 50 mg/kg, route oral; details: read-out: Drug uptake; summary of the method: as §1
[8] = Drug level in mouse blood at 50 mg/kg, iv after 1 hr by microbiological assay; format: ADME, organism-based; parameters: dose 50 mg/kg, route intravenous; details: read-out: Drug uptake; summary of the method: as §1
Proteus mirabilis = assay: Antibacterial activity against Proteus mirabilis after 18 hrs by serial dilution method; format: functional
Summary of the method: (§3)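 MICs by serial dilution on nutrient agar. Inoculum 0.001 mL of undiluted overnight broth culture. Plates incubated at 37 °C for 18 h before reading.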

Staphylococcus aureus [9] = assay: Antibacterial activity against beta-lactamase producing benzylpenicillin-resistant Staphylococcus aureus Russell after 18 hrs by serial dilution method; format: functional; summary of the method: as §2
[10] = Drug level in mouse blood at 50 mg/kg, iv after 20 mins by microbiological assay; format: ADME, organism-based; parameters: dose 50 mg/kg, route intravenous; details: read-out: Drug uptake; summary of the method: as §1
[11] = Drug level in mouse blood at 50 mg/kg, iv after 10 mins by microbiological assay; format: ADME, organism-based; parameters: dose 50 mg/kg, route intravenous; details: read-out: Drug uptake; summary of the method: as §1
Klebsiella aerogenes = assay: Antibacterial activity against Klebsiella aerogenes after 18 hrs by serial dilution method; format: functional; summary of the method: as §3
[12] = Drug level in mouse blood at 50 mg/kg, sc after 1 hr by microbiological assay; format: ADME, organism-based; parameters: dose 50 mg/kg, route subcutaneous; details: read-out: Drug uptake; summary of the method: as §1
[13] = Drug level in mouse blood at 50 mg/kg, iv after 2 hrs by microbiological assay; format: ADME, organism-based; parameters: dose 50 mg/kg, route intravenous; details: read-out: Drug uptake; summary of the method: as §1
[14] = Drug level in mouse blood at 50 mg/kg, po after 1 hr by microbiological assay; format: ADME, organism-based; parameters: dose 50 mg/kg, route oral; details: read-out: Drug uptake; summary of the method: as §1
[15] = Drug level in mouse blood at 50 mg/kg, sc after 2 hrs by microbiological assay; format: ADME, organism-based; parameters: dose 50 mg/kg, route subcutaneous; details: read-out: Drug uptake; summary of the method: as §1
[16] = Drug level in mouse blood at 50 mg/kg, sc after 10 mins by microbiological assay; format: ADME, organism-based; parameters: dose 50 mg/kg, route subcutaneous; details: read-out: Drug uptake; summary of the method: as §1
Escherichia coli = assay: Antibacterial activity against Escherichia coli after 18 hrs by serial dilution method; format: functional; summary of the method: as §3
[17] = Drug level in mouse blood at 50 mg/kg, iv after 4 hrs by microbiological assay; format: ADME, organism-based; parameters: dose 50 mg/kg, route intravenous; details: read-out: Drug uptake; summary of the method: as §1
[18] = Drug level in mouse blood at 50 mg/kg, sc after 20 mins by microbiological assay; format: ADME, organism-based; parameters: dose 50 mg/kg, route subcutaneous; details: read-out: Drug uptake; summary of the method: as §1
Shigella sonnei = assay: Antibacterial activity against Shigella sonnei after 18 hrs by serial dilution method; format: functional; summary of the method: as §3
[19] = Drug level in mouse blood at 50 mg/kg, sc after 4 hrs by microbiological assay; format: ADME, organism-based; parameters: dose 50 mg/kg, route subcutaneous; details: read-out: Drug uptake; summary of the method: as §1
Staphylococcus aureus [20] = assay: Antibacterial activity against Staphylococcus aureus Oxford after 18 hrs by serial dilution method; format: functional; summary of the method: as §3
Enterobacter cloacae = assay: Antibacterial activity against cephalosporin-resistant Enterobacter cloacae after 18 hrs by serial dilution method; format: functional, organism-based; summary of the method: as §2
Morganella morganii = assay: Antibacterial activity against cephalosporin-resistant Proteus morganii after 18 hrs by serial dilution method; format: functional, organism-based; summary of the method: as §2
Pseudomonas aeruginosa = assay: Antibacterial activity against cephalosporin-resistant Pseudomonas aeruginosa after 18 hrs by serial dilution method; format: functional, organism-based; summary of the method: as §2
[21] = Drug metabolism in mouse assessed as metabolite level in urine by Sarcina lutea antibacterial assay; format: ADME
Summary of the method: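 Urine from dosed mice run on paper strip chromatography in butanol-ethanol-water (4:1:5). Active zones located on agar plates seeded with Sarcina lutea.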

Row | Compound | concentration at 2 h [1] | concentration at 4 h [2] | MIC (Salmonella typhi) | concentration at 20 min [4] | concentration at 0.5 h [6] | concentration at 10 min [7] | MIC (Proteus mirabilis) | MIC (Staphylococcus aureus [9]) | MIC (Klebsiella aerogenes) | concentration at 1 h [14] | MIC (Escherichia coli) | MIC (Shigella sonnei) | MIC (Staphylococcus aureus [20]) | also measured
1 | CC(=O)OCC1=C(C(=O)O)N2C(=O)[C@@H](NC(=O)[C@H](N)c3ccccc3)[C@H]2SC1 [CEPHALOGLYCIN] | 700 ng/mL | 70 ng/mL | 1.25 µg/mL (≈ 3.08 µM) | 2600 ng/mL | 2000 ng/mL | 1700 ng/mL | 5 µg/mL (≈ 12.3 µM) | 2.5 µg/mL (≈ 6.17 µM) | 5 µg/mL (≈ 12.3 µM) | 600 ng/mL | 5 µg/mL (≈ 12.3 µM) | 2.5 µg/mL (≈ 6.17 µM) | 1.25 µg/mL (≈ 3.08 µM) | concentration at 0.5 h [3]: 11000 ng/mL; concentration at 0.5 h [5]: 21700 ng/mL; concentration at 1 h [8]: 1500 ng/mL; concentration at 20 min [10]: 40200 ng/mL; concentration at 10 min [11]: 62400 ng/mL; concentration at 1 h [12]: 3100 ng/mL; concentration at 2 h [13]: < 100 ng/mL; concentration at 2 h [15]: 200 ng/mL; concentration at 10 min [16]: 37100 ng/mL; concentration at 4 h [17]: < 100 ng/mL; concentration at 20 min [18]: 30200 ng/mL; concentration at 4 h [19]: < 100 ng/mL
2 | CC(=O)OCCC1=C(C(=O)O)N2C(=O)[C@@H](NC(=O)[C@H](N)c3ccccc3)[C@H]2SC1 |  |  | 25 µg/mL (≈ 59.6 µM) |  |  |  | > 50 µg/mL | 10 µg/mL (≈ 23.8 µM) | 25 µg/mL (≈ 59.6 µM) |  | > 50 µg/mL | 50 µg/mL (≈ 119 µM) | 0.5 µg/mL (≈ 1.19 µM) | 
3 | N[C@@H](C(=O)N[C@@H]1C(=O)N2C(C(=O)O)=C(Cc3ccccc3)CS[C@H]12)c1ccccc1 | 340 ng/mL | 150 ng/mL | 25 µg/mL (≈ 59 µM) | 180 ng/mL | 210 ng/mL | 110 ng/mL | 50 µg/mL (≈ 118 µM) | 2.5 µg/mL (≈ 5.9 µM) | 25 µg/mL (≈ 59 µM) | 190 ng/mL | 25 µg/mL (≈ 59 µM) | 25 µg/mL (≈ 59 µM) | 0.1 µg/mL (≈ 0.236 µM) | 
4 | COC(=O)CC1=C(C(=O)O)N2C(=O)[C@@H](NC(=O)[C@H](N)c3ccccc3)[C@H]2SC1 |  |  | 8 µg/mL (≈ 19.7 µM) |  |  |  | 63 µg/mL (≈ 155 µM) | 16 µg/mL (≈ 39.5 µM) | 63 µg/mL (≈ 155 µM) |  | 31 µg/mL (≈ 76.5 µM) | 16 µg/mL (≈ 39.5 µM) | 0.5 µg/mL (≈ 1.23 µM) | 
5 | N[C@@H](C(=O)N[C@@H]1C(=O)N2C(C(=O)O)=C(Cc3cccnc3)CS[C@H]12)c1ccccc1 | 650 ng/mL | 100 ng/mL | 1.25 µg/mL (≈ 2.94 µM) | 1440 ng/mL | 1250 ng/mL | 2850 ng/mL | 5 µg/mL (≈ 11.8 µM) | 2.5 µg/mL (≈ 5.89 µM) | 2.5 µg/mL (≈ 5.89 µM) | 620 ng/mL | 2.5 µg/mL (≈ 5.89 µM) | 2.5 µg/mL (≈ 5.89 µM) | 0.25 µg/mL (≈ 0.589 µM) | Activity (Enterobacter cloacae): inactive; Activity (Morganella morganii): inactive; Activity (Pseudomonas aeruginosa): inactive
6 | Cc1ccncc1CC1=C(C(=O)O)N2C(=O)[C@@H](NC(=O)[C@H](N)c3ccccc3)[C@H]2SC1 |  |  | 5 µg/mL (≈ 11.4 µM) |  |  |  | 25 µg/mL (≈ 57 µM) | 12.5 µg/mL (≈ 28.5 µM) | 12.5 µg/mL (≈ 28.5 µM) |  | 12.5 µg/mL (≈ 28.5 µM) | 12.5 µg/mL (≈ 28.5 µM) | 0.12 µg/mL (≈ 0.274 µM) | 
7 | CN(C)S(=O)(=O)c1ccc(CC2=C(C(=O)O)N3C(=O)[C@@H](NC(=O)[C@H](N)c4ccccc4)[C@H]3SC2)cc1 |  |  | 25 µg/mL (≈ 47.1 µM) |  |  |  | 125 µg/mL (≈ 236 µM) | 500 µg/mL (≈ 942 µM) | 50 µg/mL (≈ 94.2 µM) |  | 25 µg/mL (≈ 47.1 µM) | 25 µg/mL (≈ 47.1 µM) | 0.5 µg/mL (≈ 0.942 µM) | 
8 | N[C@@H](C(=O)N[C@@H]1C(=O)N2C(C(=O)O)=C(Cc3cccc(C(=O)O)c3)CS[C@H]12)c1ccccc1 | 1600 ng/mL | 550 ng/mL |  | 1050 ng/mL | 1800 ng/mL | 870 ng/mL |  |  |  | 1700 ng/mL |  | 25 µg/mL (≈ 53.5 µM) |  | concentration at 0.5 h [5]: 49600 ng/mL; Activity (Enterobacter cloacae): inactive; concentration at 1 h [12]: 26200 ng/mL; concentration at 2 h [15]: 13700 ng/mL; concentration at 10 min [16]: 84200 ng/mL; concentration at 20 min [18]: 64200 ng/mL; Activity (Morganella morganii): inactive; Activity (Pseudomonas aeruginosa): inactive; concentration at 4 h [19]: 1600 ng/mL; Drug metabolism [21]: metabolite_notdetected
